Results taken from ChEMBL document CHEMBL1125868, “Antidopaminergic effects of the stereoisomers of N-[(1-alkyl-2- pyrrolidinyl)methyl]-5-sulfamoylbenzamides and -2,3-dihydrobenzofuran-7-carboxamides” (J Med Chem, 1991).

Legend:
D(2) dopamine receptor = D(2) dopamine receptor (Rattus norvegicus, UniProt P61169); experiment: Binding affinity towards dopamine receptor D2 using as [3H]-spiperone radioligand.
In short: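 Rat striatal membranes washed in 50 mM Tris-HCl pH 7.7, then resuspended in 50 mM Tris-HCl pH 7.1 with NaCl, KCl, CaCl2, MgCl2, ascorbate and 10 μM pargyline, preincubated 10 min at 37 °C. Incubated with [3H]spiperone (0.2 nM final) for 20 min at 37 °C, then filtered. IC50 read from concentration-inhibition curves.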

Mus musculus = experiment: Ability to inhibit apomorphine induced hyperactivity in mice after intraperitoneal administration; type: functional; settings: ip
In short: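 Male mice in groups of three, dosed ip 1 h before apomorphine HCl 0.5 mg/kg sc. Motor activity counted for 20 min right after apomorphine.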

[1] = test system: Dopamine receptor (Mus musculus); experiment: Inhibitory effects on the hyperactivity against dopamine receptor after peroral administration

D(2) dopamine receptor, sequence (P61169 whole entry): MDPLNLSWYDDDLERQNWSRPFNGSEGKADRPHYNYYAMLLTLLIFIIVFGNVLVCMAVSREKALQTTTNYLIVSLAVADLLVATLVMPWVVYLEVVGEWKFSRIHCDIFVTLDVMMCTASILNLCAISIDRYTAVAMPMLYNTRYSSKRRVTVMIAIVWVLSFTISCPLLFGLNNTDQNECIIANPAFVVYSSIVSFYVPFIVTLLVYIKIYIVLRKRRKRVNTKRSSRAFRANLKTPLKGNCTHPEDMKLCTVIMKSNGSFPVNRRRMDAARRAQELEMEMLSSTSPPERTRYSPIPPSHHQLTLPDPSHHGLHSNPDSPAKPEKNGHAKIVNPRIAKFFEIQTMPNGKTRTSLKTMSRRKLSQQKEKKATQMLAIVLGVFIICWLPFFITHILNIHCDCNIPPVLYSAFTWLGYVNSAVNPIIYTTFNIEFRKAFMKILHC

Compound | Ki (D(2) dopamine receptor) | ED50 (Mus musculus) | ED50 [1]
CCN1CCC[C@H]1CNC(=O)c1cc(S(N)(=O)=O)cc2c1O[C@H](C)C2 | 21 nM | 11 mg/kg | 87.3 mg/kg
CCCCCCN1CCC[C@@H]1CNC(=O)c1cc(S(N)(=O)=O)cc2c1O[C@@H](C)C2 | 6.7 nM | 12.2 mg/kg | –
CCN1CCC[C@@H]1CNC(=O)c1cc(S(N)(=O)=O)cc2c1O[C@H](C)C2 | 650 nM | 145 mg/kg | –
CCCCCCN1CCC[C@H]1CNC(=O)c1cc(S(N)(=O)=O)ccc1OC | 1400 nM | > 100 mg/kg | > 100 mg/kg
CCN1CCC[C@H]1CNC(=O)c1cc(S(N)(=O)=O)ccc1OC [LEVOSULPIRIDE] | – | 9.3 mg/kg | –
CCCCN1CCC[C@@H]1CNC(=O)c1cc(S(N)(=O)=O)cc2c1O[C@H](C)C2 | – | 11.6 mg/kg | –
CCCCCCN1CCC[C@@H]1CNC(=O)c1cc(S(N)(=O)=O)ccc1OC | 59 nM | 28.2 mg/kg | 65 mg/kg
CCN1CCC[C@@H]1CNC(=O)c1cc(S(N)(=O)=O)cc2c1O[C@@H](C)C2 | 400 nM | 71.7 mg/kg | 419 mg/kg
CCCCCCN1CCC[C@H]1CNC(=O)c1cc(S(N)(=O)=O)cc2c1O[C@@H](C)C2 | – | > 100 mg/kg | –
CCCCN1CCC[C@H]1CNC(=O)c1cc(S(N)(=O)=O)ccc1OC | 51 nM | 49.2 mg/kg | 135 mg/kg
CCCCN1CCC[C@@H]1CNC(=O)c1cc(S(N)(=O)=O)cc2c1O[C@@H](C)C2 | 9.4 nM | 3.7 mg/kg | –
CCCCN1CCC[C@H]1CNC(=O)c1cc(S(N)(=O)=O)cc2c1O[C@H](C)C2 | 210 nM | 72.1 mg/kg | –
CCCCN1CCC[C@H]1CNC(=O)c1cc(S(N)(=O)=O)cc2c1O[C@@H](C)C2 | 95 nM | 38.8 mg/kg | –
CCCCN1CCC[C@@H]1CNC(=O)c1cc(S(N)(=O)=O)ccc1OC | 230 nM | 92.3 mg/kg | 184 mg/kg
CCN1CCC[C@@H]1CNC(=O)c1cc(S(N)(=O)=O)ccc1OC | – | > 250 mg/kg | –
CCN1CCC[C@H]1CNC(=O)c1cc(S(N)(=O)=O)cc2c1O[C@@H](C)C2 | 9.6 nM | 5.7 mg/kg | 60.3 mg/kg
